Measured values from ChEMBL document CHEMBL1128562, “1-Phenyl-3-amino-1,2,3,4-tetrahydronaphthalenes and related derivatives as ligands for the neuromodulatory sigma 3 receptor: further structure-activity relationships” (J Med Chem, 1995).

Experiments:
[1] = target: D(2) dopamine receptor (Rattus norvegicus) (UniProt P61169); test: Binding affinity against Dopamine receptor D2 by using [3H]- radioligand
Outline: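 D2 competition assay on rat corpus striatum homogenate (30 μg protein) in 10 mM Tris/150 mM NaCl, pH 7.4, at 30 °C for 90 min. Radioligand was 0.065 nM [3H]emonapride (YM-09151); 250 nM (+)-butaclamol defined nonspecific binding. Six to eight test concentrations spanning 0.01–10 000 nM, in triplicate. Sigmoidal-fit IC50 converted to K0.5 via IC50/(1 + L/KD); repeated twice, ± SEM.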

[2] = target: D(1A) dopamine receptor (Rattus norvegicus) (UniProt P18901); test: Binding affinity against Dopamine receptor D1 by using [3H]SCH-23390 as radioligand
Outline: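 Rat corpus striatum homogenate (30 μg protein) in 10 mM Tris with 150 mM NaCl, pH 7.4. Incubated 30 min at 30 °C with 0.3 nM [3H]SCH-23390; 300 nM cis-(Z)-flupenthixol defined nonspecific binding. Test ligand at 6–8 concentrations (0.01–10 000 nM) in triplicate, then filtration and scintillation counting. IC50 from sigmoidal fit converted to K0.5 = IC50/(1 + L/KD); assay repeated twice, ± SEM.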

[3] = target: D(3) dopamine receptor (Homo sapiens) (UniProt P35462); test: Binding affinity against Dopamine receptor D3 by using [3H]- radioligand
[4] = Binding affinity against Sigma receptor type 3 by using [3H]-(-)-H2-PAT as radioligand; conditions: Rattus norvegicus
[5] = target: D(1A) dopamine receptor (Rattus norvegicus) (UniProt P18901)
[6] = target: D(2) dopamine receptor (Rattus norvegicus) (UniProt P61169)
[7] = target: Sigma non-opioid intracellular receptor 1 (Rattus norvegicus) (UniProt Q9R0C9)
Sequence of Sigma non-opioid intracellular receptor 1 (Rattus norvegicus) (Q9R0C9 whole entry): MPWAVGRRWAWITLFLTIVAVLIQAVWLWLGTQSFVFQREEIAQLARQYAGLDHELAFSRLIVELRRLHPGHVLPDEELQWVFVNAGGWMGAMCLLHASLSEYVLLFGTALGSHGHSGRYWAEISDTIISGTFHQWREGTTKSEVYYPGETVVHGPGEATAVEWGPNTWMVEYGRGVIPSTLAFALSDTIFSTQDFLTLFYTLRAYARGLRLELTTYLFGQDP

Sequence of D(1A) dopamine receptor (Rattus norvegicus) (P18901 whole entry): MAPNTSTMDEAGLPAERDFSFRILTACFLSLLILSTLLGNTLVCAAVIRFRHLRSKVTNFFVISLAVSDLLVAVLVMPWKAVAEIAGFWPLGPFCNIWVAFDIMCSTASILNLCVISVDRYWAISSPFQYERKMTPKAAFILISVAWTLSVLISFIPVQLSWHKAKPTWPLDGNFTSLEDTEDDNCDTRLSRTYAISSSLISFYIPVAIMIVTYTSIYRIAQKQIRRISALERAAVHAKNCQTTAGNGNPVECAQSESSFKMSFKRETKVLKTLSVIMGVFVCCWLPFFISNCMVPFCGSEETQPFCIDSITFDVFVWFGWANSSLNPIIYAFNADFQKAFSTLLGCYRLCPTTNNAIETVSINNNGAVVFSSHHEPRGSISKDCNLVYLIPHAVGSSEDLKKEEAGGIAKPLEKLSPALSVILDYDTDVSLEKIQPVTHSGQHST
Sequence of D(3) dopamine receptor (Homo sapiens) (P35462 whole entry, looked up): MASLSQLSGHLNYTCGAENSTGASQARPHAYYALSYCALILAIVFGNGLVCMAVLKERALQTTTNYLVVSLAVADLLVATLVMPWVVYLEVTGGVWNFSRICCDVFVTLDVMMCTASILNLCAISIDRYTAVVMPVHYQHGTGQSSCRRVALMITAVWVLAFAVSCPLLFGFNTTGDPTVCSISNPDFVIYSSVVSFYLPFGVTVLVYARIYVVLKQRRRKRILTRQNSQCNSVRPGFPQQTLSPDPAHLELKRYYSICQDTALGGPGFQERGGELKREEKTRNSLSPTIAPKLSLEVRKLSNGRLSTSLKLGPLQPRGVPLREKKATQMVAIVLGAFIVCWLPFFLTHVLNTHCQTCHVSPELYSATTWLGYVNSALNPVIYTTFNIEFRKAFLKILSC
Sequence of D(2) dopamine receptor (Rattus norvegicus) (P61169 whole entry): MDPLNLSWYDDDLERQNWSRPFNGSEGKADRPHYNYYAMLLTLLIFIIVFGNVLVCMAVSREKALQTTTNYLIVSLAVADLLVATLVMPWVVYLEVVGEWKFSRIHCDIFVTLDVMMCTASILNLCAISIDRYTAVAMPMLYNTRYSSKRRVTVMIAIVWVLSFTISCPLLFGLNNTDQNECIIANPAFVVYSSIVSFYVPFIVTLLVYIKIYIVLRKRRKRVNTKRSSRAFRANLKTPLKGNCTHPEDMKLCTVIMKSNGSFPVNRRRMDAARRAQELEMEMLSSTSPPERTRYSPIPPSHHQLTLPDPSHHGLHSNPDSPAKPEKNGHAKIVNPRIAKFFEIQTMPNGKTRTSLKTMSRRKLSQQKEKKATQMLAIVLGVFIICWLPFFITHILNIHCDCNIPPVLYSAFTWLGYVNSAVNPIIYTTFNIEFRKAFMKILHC

| Ki 0.5 [1] | Ki 0.5 [2] | Ki 0.5 [3] | Ki 0.5 [4] | Ki 0.5 [5] | Ki 0.5 [6] | Ki 0.5 [7] | Structure (SMILES) |
| --- | --- | --- | --- | --- | --- | --- | --- |
| 5 µM | > 5 µM | 1 µM | 0.0218 µM | – | – | – | CN(C)[C@@H]1CCc2ccccc2[C@@H](c2ccccc2)C1 |
| > 2.5 µM | > 5 µM | > 1 µM | 0.035 µM | – | – | – | C[N+](C)(C)[C@@H]1Cc2ccccc2[C@@H](c2ccccc2)C1 |
| > 5 µM | > 5 µM | > 1 µM | 1.3 µM | – | – | – | CN(C)[C@@H]1CCc2ccccc2[C@@H]1c1ccccc1 |
| > 5 µM | > 2.5 µM | 1 µM | 0.0025 µM | – | – | – | CN(C)[C@H]1Cc2ccccc2[C@@](C)(c2ccccc2)C1 |
| > 5 µM | > 5 µM | > 1 µM | 0.98 µM | – | – | – | CN(C)[C@@H]1CCc2ccccc2[C@H]1c1ccccc1 |
| – | – | 0.3 µM | 0.0003 µM | 0.42 µM | 0.26 µM | 2 µM | CN(C)[C@@H]1Cc2cc(Cl)c(O)cc2[C@@H](c2ccccc2)C1 |
| 0.54 µM | 0.38 µM | – | 0.3 µM | – | – | – | CN(CCCc1ccccc1)[C@@H]1Cc2ccccc2[C@@H](c2ccccc2)C1 |
| 0.37 µM | 0.054 µM | – | 0.15 µM | – | – | – | CN(CCc1ccccc1)[C@@H]1Cc2ccccc2[C@@H](c2ccccc2)C1 |
| > 5 µM | > 5 µM | > 1 µM | 0.12 µM | – | – | – | CN[C@@H]1Cc2ccccc2[C@@H](c2ccccc2)C1 |
| > 5 µM | > 5 µM | > 1 µM | 0.12 µM | – | – | – | CN(C)[C@H]1CCc2ccccc2[C@H](c2ccccc2)C1 |

The next lines start with the molecule.

| Structure (SMILES) | Ki 0.5 [1] | Ki 0.5 [2] | Ki 0.5 [3] | Ki 0.5 [4] | Ki 0.5 [5] | Ki 0.5 [6] | Ki 0.5 [7] |
| --- | --- | --- | --- | --- | --- | --- | --- |
| CN(C)[C@@H]1Cc2ccccc2[C@@](C)(c2ccccc2)C1 | > 5 µM | > 5 µM | > 1 µM | 0.0182 µM | – | – | – |
| c1ccc(CCCN[C@@H]2Cc3ccccc3[C@@H](c3ccccc3)C2)cc1 | 5 µM | > 5 µM | – | 2.53 µM | – | – | – |
| CN(C)[C@@H]1Cc2ccccc2[C@@H](c2ccccc2)C1 (stereo in doubt; (-)-2) | > 5 µM | > 5 µM | > 1 µM | 0.0005 µM | – | – | – |
| CN(C)[C@@H]1Cc2ccccc2[C@H](c2ccccc2)C1 | – | – | – | 0.074 µM | – | – | – |
| c1ccc(CCCCN[C@@H]2Cc3ccccc3[C@@H](c3ccccc3)C2)cc1 | 1.6 µM | 1.53 µM | – | 1.05 µM | – | – | – |
| CN(C)[C@@H]1Cc2ccccc2[C@@H](c2ccccc2)C1 (stereo in doubt; (+)-2) | > 5 µM | > 5 µM | 1 µM | 0.0135 µM | – | – | – |
| CN(C)[C@@H]1Cc2ccccc2[C@@H](c2ccccc2)C1 (stereo in doubt; 2) | 5 µM | 2.5 µM | 1 µM | 0.0011 µM | – | – | – |
| CN(CCCCc1ccccc1)[C@@H]1Cc2ccccc2[C@@H](c2ccccc2)C1 | 0.24 µM | 0.44 µM | – | 0.28 µM | – | – | – |
